In the library only some 2.9% were active in any assay of this set; here they are far more common.
TRPC6 inh: mouse TRPC6 channel inhibition. Q61143. HEK293-TRPC6, membrane potential dye, ACh-evoked depolarization; hits give low values. B-score at 10 µM. 310,000 tested, 1.1% active. AID 2553;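 active = B-score under library mean minus 3 SD, initial fluorescence not abnormally high, positive integrated signal ratio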;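 also: B-score derived from integrated fluorescence ratio over the kinetic read; more negative B-score means stronger inhibition of depolarization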
TRPC4 block: inhibitors of mouse TRPC4 channel; 300,000 tested, 0.39% active; B-score at 10 µM; Q9QUQ5; HEK293 TRPC4beta/mu-opioid, DAMGO-evoked Fluo4 calcium flux; hits give low values;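 active = B-score over 3 SD under the library average, no early fluorescence shift, positive overall ratio signal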
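Assay system – HEK293 line stably carrying TRPC4beta and mu-opioid receptor · Doses – single dose · Detection – Fluo4 calcium-dye fluorescence, kinetic read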
Kir21 inh: Kir2.1 (mouse) channel inhibition; P35561; HEK293-Kir2.1, FluxOR thallium flux fluorescence; hits give low values; B-score at 10 µM; 310,000 tested, 0.85% active; AID 1672;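 active = fluorescence ratio B-score at or below minus 3 SD of library scores, with starting-brightness B-score within 2 SD, cut at about -4.2 in these data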;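 also: channel flux triggered by added potassium and thallium sulfate stimulus; B-score of peak minus minimum fluorescence over baseline after thallium stimulus; more negative B-score means stronger Kir2.1 block with less thallium influx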
Target sequence (P35561 whole entry, looked up): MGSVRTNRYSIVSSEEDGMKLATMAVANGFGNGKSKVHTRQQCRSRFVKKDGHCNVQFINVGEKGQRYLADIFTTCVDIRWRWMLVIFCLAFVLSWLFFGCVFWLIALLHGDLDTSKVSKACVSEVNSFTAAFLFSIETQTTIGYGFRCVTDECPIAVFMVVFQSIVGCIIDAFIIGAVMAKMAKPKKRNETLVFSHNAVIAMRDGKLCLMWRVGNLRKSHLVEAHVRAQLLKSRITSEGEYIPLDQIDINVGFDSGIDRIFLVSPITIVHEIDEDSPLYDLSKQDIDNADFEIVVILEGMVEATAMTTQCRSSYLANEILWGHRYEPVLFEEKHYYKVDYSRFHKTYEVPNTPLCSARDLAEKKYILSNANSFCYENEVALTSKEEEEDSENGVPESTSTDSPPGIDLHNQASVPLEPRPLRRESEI
TRPC4 PAM: allosterically enhances the mouse TRPC4 cation channel; HEK293 TRPC4beta/mu-opioid, DAMGO EC20, Fluo-4 Ca2+ flux; hits give high values; B-score at 10 µM; 310,000 tested, 0.42% active; AID 2227;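 active = B-score of calcium response area above 5 SD of library B-scores, with initial fluorescence ratio within 5 SD of library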
TRPC6 act: activators of mouse TRPC6 channel; HEK293-TRPC6 membrane potential dye fluorescence; hits give high values; B-score at 10 µM; 310,000 tested, 0.13% active; AID 2550;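 active = B-score of the integrated fluorescence ratio above library mean plus 3 SD, and starting fluorescence ratio within library mean plus 5 SD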;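 also: higher score means more depolarization so channel activation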
TRPC4 act: TRPC4 (mouse) channel activation; Q9QUQ5; 310,000 tested, 0.49% active; HEK293 TRPC4beta/mu-opioid, Fluo4 calcium fluorescence; hits give high values; B-score at 10 µM; AID 2237;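 active = B-score above 5 SD of library B-scores, and initial fluorescence ratio not above library mean plus 5 SD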;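 also: positive B-score marks a calcium rise read as TRPC4 activation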
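System – HEK293 cells stably co-expressing mouse TRPC4beta and mu-opioid receptor · Signal – Fluo4 calcium-sensitive dye fluorescence, kinetic, 1 Hz baseline · Benchmarks – buffer (low) and maximal DAMGO (high) · Read-out – B score of integrated fluorescence ratio per well · Incubation – dye loading 45 min room temperature, 110 s kinetic read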
Large screens that a line does not name were inactive.

CCCCN(C)C(=O)CCC(=O)Nc1ccc2nc(N3CCN(C)CC3)cc(C)c2c1	none
CCn1c(C2CC(=O)N(Cc3ccccc3)C2)nc2ccccc21 (stereo not given)	TRPC4 PAM 16
CCCCn1c(CCC)nc([N+](=O)[O-])c1Sc1ccc(Cl)cn1	Kir21 inh -4.8
O=C(Nc1ccnn1C1CCN(Cc2cccc(F)c2F)CC1)C1CCCC1	none
COc1ccc(C(=O)NCCn2cc(SCC(=O)NCC3CCCO3)c3ccccc32)cc1OC (stereo not given)	none
COc1ccc(CCNC(=O)c2c[nH]c3ccc(F)cc3c2=O)cc1OC	none
COc1ccc(CNCc2cn(-c3cccc(F)c3)nc2-c2ccc(C)o2)cc1	TRPC4 act 103
CC(/C=C1\SC(=S)N(c2ccc(C(=O)O)cc2)C1=O)=C\c1ccccc1	none
CCOc1ccc(CSC(=N)N)cc1[N+](=O)[O-]	TRPC4 act 77
CCCN(CCC(=O)Nc1cc(OC)cc(OC)c1)CC1CC1	TRPC4 act 162
CN1CCN(Cc2nc3c([nH]2)c(=O)[nH]c(=O)n3C)CC1	TRPC4 act 72
O=[N+]([O-])c1cccc(N(CC(O)CN2CCCC2)S(=O)(=O)c2ccccc2)c1 (stereo not given)	TRPC4 block -8
CCCCC(=O)N(CCOC)c1nnc(-c2ccccc2C)s1	none
O=C(c1cccc(C(=O)N2CCN(c3ccccc3)CC2)c1)N1CCN(c2ccccc2)CC1	TRPC4 block -7
CCOc1ccc(-n2cnnn2)cc1S(=O)(=O)NCc1ccccc1	TRPC4 block -7
Cc1ccsc1C(=O)OCC(=O)NCCNC(=O)COC(=O)c1sccc1C	TRPC4 block -7
CC(C)CNC(=O)c1ccccc1NC(=O)/C=C/c1cccc([N+](=O)[O-])c1	none
COc1ccc(C[C@@H]2CN3C(=NC[C@@H]3C)N2C[C@H](C)NC(=O)CCC2CCCCC2)cc1	none
Cc1ccccc1-c1noc(CNC(=O)c2ccco2)n1	none
O=C(CCN1C(=O)/C(=C/c2ccc3c(c2)OCO3)SC1=S)Nc1cccc(C(=O)O)c1	none
Cc1cc(NC2CCCCC2)nc(NCc2ccccc2)n1	Kir21 inh -13
CCOc1ccc(OCC(O)CN2CCc3ccccc3C2)cc1 (stereo not given)	none
CCOC(=O)C1(CCOc2ccccc2)CCN(Cc2ccc(-n3cccn3)cc2)CC1	TRPC4 block -7
CCn1c(=O)c2sccc2n2c(CCCC(=O)NC3CCN(Cc4ccccc4)CC3)nnc12	TRPC4 PAM 14
COc1ccccc1CCCNC(=O)C1CCC(=O)N(Cc2ccccc2F)C1 (stereo not given)	none
CC1CCN(S(=O)(=O)c2cc(Cl)ccc2Br)CC1	none
CCN(CCNC(=O)C1CCCN(c2ncnc3c2nc2n3CCCCC2)C1)Cc1ccccc1 (stereo not given)	TRPC4 PAM 19
CCCCOc1ccc(S(N)(=O)=O)cc1	none
CC(OC(=O)Cc1c[nH]c2ccccc12)C(=O)Nc1ccccc1F (stereo not given)	Kir21 inh -5.7
CC1CCCCN1S(=O)(=O)c1ccccc1[N+](=O)[O-] (stereo not given)	none
CCOc1ccc(NC(=O)CN(C)C(=O)C2CC(=O)N(CCc3ccccc3)C2)cc1OCC (stereo not given)	none
CCC1CCCCN1S(=O)(=O)c1ccccc1[N+](=O)[O-] (stereo not given)	Kir21 inh -4.3
COc1cc2[nH]c(C(=O)NCc3ccccc3)cc2c(OC)c1OC	Kir21 inh -6.3
CCC(C)(C)NC(=O)C(C(C)C)N(CC1CCCO1)C(=O)CNS(=O)(=O)c1ccccc1 (stereo not given)	none
Cn1c(CNc2cccc(Cl)c2)nnc1SCC(=O)OC1CCCCC1	Kir21 inh -4.2
C=CCc1cc(Cl)ccc1OCCCn1ccnc1	TRPC4 PAM 19
Cc1cccc(CN2CCC(C(=O)Nc3cccc(-c4cccc(F)c4)c3)CC2)n1	Kir21 inh -5.1
COC(=O)c1ccccc1C(=O)N1CCC(CCC(=O)NC2CC2)CC1	none
O=C(NCCN1CCOCC1)c1cc2sccc2n1Cc1ccc(F)cc1	TRPC4 block -7
O=C(/C=C/c1ccc2c(c1)OCO2)c1cccnc1	Kir21 inh -5.2
COc1ccc(CCNC(=O)CCSc2nc(-c3ccco3)cc(C(F)(F)F)n2)cc1OC	Kir21 inh -4.4
CCN1CCCC1CNC(=O)c1cc2c(OC)cccc2[nH]1 (stereo not given)	TRPC4 act 154
Cc1ccc(NC(=O)c2cc(N3C(=O)C=CC3=O)ccc2N2CCOCC2)cc1	TRPC4 block -6
Cc1c2cnn(CC(=O)NCCCN3CC(C)CC(C)C3)c(=O)c2c(C)n1Cc1ccccc1Cl (stereo not given)	none
CCN(CC(=O)Nc1cccc(OC)c1)CC(=O)Nc1ccc(C)cc1Cl	none
CCCCN(CC)CCNc1c(N2CCN(C(=O)OCC)CC2)c(=O)c1=O	TRPC4 act 124 (no result: TRPC4 block)
Cc1ccc2nc(N(CCCN(C)C)C(=O)c3ccc(S(=O)(=O)N4CCc5ccccc5C4)cc3)sc2c1	TRPC4 act 129
Cn1c(CNC(=O)c2ccco2)nnc1SCC(=O)Nc1c(F)cc(F)cc1Br	none
CC(C)Cn1c(CN2CCN(C)C(CCO)C2)nc2ccccc21 (stereo not given)	TRPC4 PAM 19
COc1ccc(CN=C2NN=C(c3ccc(Cl)cc3)CS2)cc1	TRPC4 block -6
COc1ccc(C2(C(=O)NCc3ccccc3Cl)CCOCC2)cc1OC	none
COc1cc(C(=O)NC(=S)NNC(=O)[C@H]2C[C@@H]2c2ccccc2)cc(OC)c1OC	TRPC4 act 160
S=C(Nc1cc(Cl)ccc1Oc1ccccc1)N1CCN(c2ccccn2)CC1	none
COc1cc(CN(C)CCc2ccccc2)ccc1OCc1ccccc1	Kir21 inh -7.6
COC(=O)[C@]1(CC(C)C)N[C@H](c2ccc(-c3ccc(Cl)c(Cl)c3)cc2)[C@@H]2C(=O)N(C)C(=O)[C@@H]21	none
c1ccc(CN2CCN(CCOCCOc3cccc4ccccc34)CC2)cc1	Kir21 inh -14
CN(C)CCCN1C(=O)c2cc3ccccc3cc2C1=O	none
Cc1ccc(N(CC(=O)NCc2ccccc2)S(=O)(=O)c2c(C)noc2C)cc1	none
CCN(Cc1ccccc1)S(=O)(=O)c1ccc(C(=O)N(CCCN(C)C)c2nc3cc4c(cc3s2)OCO4)cc1	TRPC4 block -6, TRPC4 act 45
COc1cccc(O)c1CN1CCCC(C(=O)c2cccc(C(F)(F)F)c2)C1 (stereo not given)	TRPC4 block -7
CC(C)C(NC(=O)c1ccc(C(C)(C)C)cc1)C(=O)NCC1(N(C)C)CCCCC1 (stereo not given)	none

High-throughput results (PubChem BioAssay)
